Rows were chosen to be rich in hits. Some 0.96% of all compounds tested hit in one or more screens of this group.
RPL19A TOR yeast = yeast TOR pathway RPL19A-GFP modulation; AID 2025; percent response vs DMSO, % at 10 µM; hit rate 0.3% among 330,000; S. cerevisiae RPL19A-GFP strain, flow cytometry, 3 h; hits give low values;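 active = percent response vs DMSO below 50%; inconclusive = fewer than 70 events counted for the yeast strain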;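 also: median channel GFP fluorescence of the barcoded RPL19A-GFP strain; ratio of sample median GFP to plate DMSO average so 100% = DMSO; lower means less RPL19A-GFP as with rapamycin TOR inhibition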
MEP2 TOR yeast = alters MEP2-GFP fluorescence in TOR pathway yeast screen | hit rate 0.51% among 330,000 | AID 2016 | S. cerevisiae MEP2-GFP strain, flow cytometry GFP, 3 h; 100% = DMSO control level | GFP response vs DMSO, % at 10 µM;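 active = GFP response versus DMSO above a set limit, roughly screen mean plus 3 SD, cut at about 180% in these data; inconclusive = fewer than 70 cells counted for a yeast strain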;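 also: median GFP fluorescence of the barcode-gated MEP2-GFP cells per well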
T cell HTS = T cell immune modulation candidate; 2C CD8+ T cell-vesicle binding, flow cytometry; hits give low values; response (vesicle binding), % at 7 µM; hit rate 0.068% among 330,000; AID 2052;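 active = response, share of CD8 T cells binding vesicles, and their 90th percentile fluorescence all below set limits, cut at about 80% in these data, passing the limit was not always enough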;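 also: values below 100% mean blocked vesicle binding to the CD8+ T cells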
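Read-out – percent CD8+ FL2 mean versus row control · System – murine 2C transgenic CD8+ T lymphocytes · Times – 1.5 h cell–vesicle binding at 37 °C, then 20 min icy labelling · Control set – naked vesicles low, QL9 vesicles with vehicle high · Detection – cytometric PE anti-B7-1 and Alexa647 anti-CD8 signals after 1% paraformaldehyde fixation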
LAP4 TOR yeast = modulators of TOR pathway LAP4-GFP in S. cerevisiae; S. cerevisiae LAP4-GFP multiplex, flow cytometry GFP, 3 h; median GFP as percent of DMSO wells; GFP response vs DMSO, % at 10 µM; hit rate 0.34% among 320,000; AID 2023;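 active = GFP response vs DMSO above a set limit, about the screen mean plus 3 SD, cut at about 150% in these data; inconclusive = under 70 cell events counted for the yeast strain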
CIT2 TOR yeast = alters CIT2-GFP fluorescence in TOR pathway yeast screen | S. cerevisiae CIT2-GFP strain, flow cytometry, 3 h; 100 means same as DMSO wells | GFP response vs DMSO, % at 10 µM | hit rate 0.065% among 320,000 | AID 2029;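 active = GFP response relative to DMSO above a set limit, near the screen mean plus 3 SD, cut at about 150% in these data; inconclusive = Fewer than 70 cells measured for a yeast strain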;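 also: ratio of well median GFP fluorescence to mean of DMSO wells on the plate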
AGP1-GFP MLPCN = modulators of TOR pathway AGP1-GFP in S. cerevisiae; S. cerevisiae AGP1-GFP multiplex flow cytometry, 3 h; GFP as percent of DMSO wells; GFP response vs DMSO, % at 10 µM; hit rate 0.02% among 320,000; AID 2066;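 active = GFP response relative to DMSO above a set limit, near screen average plus 3 SD, cut at about 150% in these data; inconclusive = fewer than 70 cells counted for the yeast strain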;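 also: median GFP channel fluorescence of the gated AGP1 strain per well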
* = called active by the depositor; i = inactive; ? = inconclusive; nt = not tested or not shown; ! = not active in a repeat; [ ] = another dose, or the depositor's remark.

SMILES	RPL19A TOR yeast	MEP2 TOR yeast	T cell HTS	LAP4 TOR yeast	CIT2 TOR yeast	AGP1-GFP MLPCN
CC[C@H](C)/C=C(C)/C=C/C1=CC2=C(Cl)C(=O)[C@](C)(OC(C)=O)C(=O)C2=CO1	38.4*[may fluoresce violet]	70.5	521.2	59.8	?	11.5
CN1C(=O)C(=Cc2ccc(SC3CCCCC3)o2)C(=O)N(C)C1=O	94.6	91.8	198.9	151.5*	82.7	92.3
N#CC(C#N)=NNc1ccc(-n2ccc(C(F)(F)F)n2)cc1	72.9	95.9	362.7	198.0*	89.2	68.9
CC[n+]1c(/C=C/C=C/c2ccc(N(C)C)cc2)sc2ccccc21	?	103.2	333.9	366.5*[may fluoresce red]	103.3	106.3
C[C@]12CCC3C(C(=O)C[C@H]4C[C@@H](O)CC[C@]34C)C1CCC2=O (some centres not stated)	96.4	90.4	268.2	93.4	92.1	94.8
Cc1cc(N=Nc2ccccc2C)ccc1N	87.5	92.9	149.4	138.3	78.1	88.2
CC[C@@]1(O)C(=O)OCc2c1cc1n(c2=O)Cc2cc3ccccc3nc2-1	97.3	86.4	350.0	160.1*	90.7	81.4
COc1ccc2c(c1)[nH]c1c(C)nccc12	93.9	95.5	648.9	125.7	83.0	86.6
O=c1[nH]c(=O)n(Cc2ccc(F)cc2)c(O)c1C=NCCN1CCCCC1	78.1	178.5*	231.4	146.5	111.3	128.6
CC(=O)N(C)CC#CCN1CCCC(CO)C1 (configuration not stated)	106.8	102.2	598.6	105.5	94.6	99.5
CN(C)CC1CSCCC1(O)c1ccc(Cl)cc1 (configuration not stated)	44.6*[may fluoresce violet]	205.1*[may fluoresce violet]	107.3	90.5	?	?
CN(C)c1ccc(/C=C/C=C/c2sc3ccccc3[n+]2C)cc1	82.3	104.7	829.8	134.8	110.0	105.8
CCOC(=O)C(O)(c1ccc(NC(=S)NC(=O)c2ccc(Cl)cc2Cl)c(C)c1)C(F)(F)F (configuration not stated)	27.6*[may fluoresce violet]	214.8*[may fluoresce violet]	187.5	?	?	?
Cc1nc2ccc(Cl)cc2c(=O)n1-c1cccc(Cl)c1	102.4	111.3	169.7	87.9	100.9	100.6
COc1ccc2[nH]cc(C3=CCNCC3)c2c1	108.8	182.5*	646.6	173.5*	170.8*	97.4
O=C(c1ccccc1)c1ccc(N=Nc2c(O)[nH]c(=O)[nH]c2=O)cc1	100.4	226.5*[may fluoresce violet]	159.6	74.8	?	11.6
Clc1ccc(COC(Cn2ccnc2)c2ccc(Cl)cc2Cl)c(Cl)c1 (configuration not stated)	?	110.5	0.0*!	?	?	115.6
COc1cc2c(cc1OC)C(C(=O)NC(C)C)C1CCCCN1C2=O (configuration not stated)	30.5*[may fluoresce violet]	498.2*[may fluoresce violet]	298.5	112.6	?	?
CC(C)c1ccc(N=Nc2c(O)[nH]c(=O)[nH]c2=O)cc1	103.8	103.5	152.5	123.6	108.2	114.4
Cc1ccc(/C=C2\C(=O)NC(=O)N(CC3CCCO3)C2=O)s1 (configuration not stated)	87.8	84.2	983.2	191.1*	54.0	75.8
COC(=O)C(O)(c1ccc(NC(=S)NC(=O)c2ccc(Cl)cc2Cl)c(C)c1)C(F)(F)F (configuration not stated)	99.8	102.9	247.6	108.0	100.2	95.2
CC(C)C(=O)Nc1ccc(S(=O)(=O)N2CC3CC(C2)c2cccc(=O)n2C3)cc1 (configuration not stated)	100.2	90.4	i	88.2	94.7	98.7
CCN(CC)c1ccc(/C=C/[N+](=O)[O-])cc1	102.7	102.2	521.2	160.3*	92.3	90.6
O=C(CCC(=O)N1CC2C[C@@H](C1)Cn1c2cccc1=O)NCCc1ccccc1F	98.2	103.0	212.8	99.9	97.5	98.2
NC(N)=Nc1ccc2[nH]c3c(c2c1)C[C@@]1(O)[C@H]2Cc4ccc(O)c5c4[C@@]1(CCN2CC1CC1)[C@H]3O5	101.0	98.6	586.4	140.0	72.4	80.8
SMILES	RPL19A TOR yeast	MEP2 TOR yeast	T cell HTS	LAP4 TOR yeast	CIT2 TOR yeast	AGP1-GFP MLPCN
CN1C2CCC1CC(OC(=O)c1ccc([N+](=O)[O-])cc1)C2 (configuration not stated)	101.7	106.6	274.9	96.6	100.3	108.0
CN(N)N=Nc1nc2c([nH]1)c(=O)n(C)c(=O)n2C	98.3	100.2	374.6	109.0	101.5	101.1
Cc1cc(C=C2C(=O)N(C)C(=S)N(C)C2=O)c(C)n1-c1ccncc1	84.4	108.4	380.5	156.9*	58.6	105.2
C[CH2][Hg][S]c1ccccc1C(=O)O	55.0	80.6	355.0	90.0	45.6	58.3
COc1cc2c(cc1OC)C(C(=O)NCCC(C)C)C1CCCCN1C2=O (configuration not stated)	101.7	102.6	123.9	95.4	108.4	102.3
O=C(O)c1cccc(N=Nc2c(O)[nH]c(=O)[nH]c2=O)c1	92.1	104.1	46.8*	112.0	107.3	105.3
CC(=O)OC1N=C(c2ccc(Cl)cc2)c2cc(Br)ccc2NC1=O (configuration not stated)	58.1	451.1*[may fluoresce violet]	629.6	84.7	?	21.7
CCC1(OC(=O)CN)C(=O)OCc2c1cc1n(c2=O)Cc2cc3ccccc3nc2-1 (configuration not stated)	100.9	98.1	121.8	93.8	96.1	91.2
COc1ccc2c3c([nH]c2c1)C(C)=NCC3	51.1	259.1*[may fluoresce violet]	630.8	115.3	?	18.2
CCCn1ncc(CN2CCCC(C(=O)c3cccc(OC)c3)C2)c1C (configuration not stated)	110.4	120.8	244.7	112.0	nt	112.7
C1=NCCc2c1[nH]c1ccccc21	100.2	103.4	i	106.9	96.1	107.6
CN1[C@@H]2CC[C@H]1CC(OC(=O)C1C=Nc3ccccc31)C2 (some centres not stated)	82.5	177.3*	530.2	185.7*	105.8	110.4
COc1ccc2[nH]cc(CCN=C(N)N)c2c1	98.1	108.1	290.1	106.1	93.5	106.5
CC1CN(C(=O)CCC(=O)N2CCC3(CC2)OCCO3)c2cc(Cl)ccc2O1 (configuration not stated)	98.6	100.5	720.5	106.2	100.0	102.6
Nc1ccc(N=Nc2ccccc2)cc1	89.6	93.9	429.0	190.0*	71.4	75.6
CC1=NCCc2c1[nH]c1cc(O)ccc21	50.4	197.1*[may fluoresce violet]	140.1	91.1	?	62.1
COC(=O)C1=C(c2cccc(OCc3ccccc3)c2)C[C@@H]2CC[C@H]1N2C(=O)NCc1ccccc1C(F)(F)F	94.8	89.9	738.4	98.8	95.0	98.2

Source: PubChem BioAssay (NMMLSC)
